In ChEMBL document CHEMBL3243954 (J Med Chem, 1979):

Tests used:
[1] = system: Mus musculus; assay: Antimetrazol activity in iv dosed mouse assessed as inhibition of metrazol-induced tonic-extensor seizures administered 30 mins prior to metrazol challenge; assay type: functional
In short: (§1)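 Mice dosed iv with the ester in aqueous solution containing under 10% chremofor. Metrazol 125 mg/kg sc was given 30 or 60 min after the ester. ED50 is the dose preventing tonic-extensor seizures in 50% of mice, derived by probit analysis.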

[2] = system: Mus musculus; assay: Antimetrazol activity in iv dosed mouse assessed as inhibition of metrazol-induced tonic-extensor seizures administered 60 mins prior to metrazol challenge; assay type: functional; in short: as §1
[3] = system: Mus musculus; assay: Muscle relaxant activity in iv dosed mouse after 30 mins by rotarod test; assay type: ADME, organism-based; details: in vivo, 0.5 h
[4] = system: Mus musculus; assay: Muscle relaxant activity in iv dosed mouse after 60 mins by rotarod test; assay type: ADME, organism-based; details: in vivo, 1 h
[5] = species on record: Mus musculus; assay: Ratio of ED50 for muscle relaxant activity in mouse to ED50 for antimetrazol activity in mouse measured after 30 mins
[6] = Drug metabolism in mouse liver microsomes assessed as rate of esterase-mediated compound hydrolysis measured per mg of protein by pH stat based titrimetric analysis; assay type: ADME
[7] = species on record: Mus musculus; assay: Ratio of ED50 for muscle relaxant activity in mouse to ED50 for antimetrazol activity in mouse measured after 60 mins
[8] = system: Brain; assay: Drug uptake albino mouse brain at 5 mg equivalent of oxazepam/kg, iv after 3 mins measured per gm of tissue by thin-layer chromatography; assay type: ADME, organism-based; details: in vivo, 0.05 h
[9] = system: Brain; assay: Drug uptake albino mouse brain at 5 mg equivalent of oxazepam/kg, iv after 5 mins measured per gm of tissue by thin-layer chromatography; assay type: ADME, organism-based; details: in vivo
[10] = system: Brain; assay: Drug uptake albino mouse brain at 5 mg equivalent of oxazepam/kg, iv after 10 mins measured per gm of tissue by thin-layer chromatography; assay type: ADME, organism-based; details: in vivo
[11] = system: Brain; assay: Drug uptake albino mouse brain at 5 mg equivalent of oxazepam/kg, iv after 20 mins measured per gm of tissue by thin-layer chromatography; assay type: ADME, organism-based; details: in vivo
[12] = system: Brain; assay: Drug uptake albino mouse brain at 5 mg equivalent of oxazepam/kg, iv after 40 mins measured per gm of tissue by thin-layer chromatography; assay type: ADME, organism-based; details: in vivo
[13] = system: Brain; assay: Drug uptake albino mouse brain at 5 mg equivalent of oxazepam/kg, iv after 60 mins measured per gm of tissue by thin-layer chromatography; assay type: ADME, organism-based; details: in vivo, 1 h
[14] = system: Brain; assay: Drug uptake albino mouse brain at 5 mg equivalent of oxazepam/kg, iv after 120 mins measured per gm of tissue by thin-layer chromatography; assay type: ADME, organism-based; details: in vivo, 2 h
[15] = system: Brain; assay: Drug uptake albino mouse brain at 5 mg equivalent of oxazepam/kg, iv after 240 mins measured per gm of tissue by thin-layer chromatography; assay type: ADME, organism-based; details: in vivo, 4 h
[16] = Drug metabolism in mouse liver microsomes assessed as rate of esterase-mediated compound hydrolysis by pH stat based titrimetric analysis; assay type: ADME; details: microsomes
[17] = system: Brain; assay: Drug uptake albino mouse brain at 10 mg equivalent of oxazepam/kg, iv after 1 min measured per gm of tissue by thin-layer chromatography; assay type: ADME, organism-based; details: in vivo
[18] = system: Brain; assay: Drug uptake albino mouse brain at 10 mg equivalent of oxazepam/kg, iv after 3 mins measured per gm of tissue by thin-layer chromatography; assay type: ADME, organism-based; details: in vivo, 0.05 h
[19] = system: Brain; assay: Drug uptake albino mouse brain at 10 mg equivalent of oxazepam/kg, iv after 5 mins measured per gm of tissue by thin-layer chromatography; assay type: ADME, organism-based; details: in vivo
[20] = system: Brain; assay: Drug uptake albino mouse brain at 10 mg equivalent of oxazepam/kg, iv after 10 mins measured per gm of tissue by thin-layer chromatography; assay type: ADME, organism-based; details: in vivo
[21] = system: Brain; assay: Drug uptake albino mouse brain at 10 mg equivalent of oxazepam/kg, iv after 20 mins measured per gm of tissue by thin-layer chromatography; assay type: ADME, organism-based; details: in vivo
[22] = system: Brain; assay: Drug uptake albino mouse brain at 10 mg equivalent of oxazepam/kg, iv after 30 mins measured per gm of tissue by thin-layer chromatography; assay type: ADME, organism-based; details: in vivo, 0.5 h
[23] = system: Brain; assay: Drug uptake albino mouse brain at 10 mg equivalent of oxazepam/kg, iv after 60 mins measured per gm of tissue by thin-layer chromatography; assay type: ADME, organism-based; details: in vivo, 1 h
[24] = system: Brain; assay: Drug uptake albino mouse brain at 10 mg equivalent of oxazepam/kg, iv after 120 mins measured per gm of tissue by thin-layer chromatography; assay type: ADME, organism-based; details: in vivo, 2 h
[25] = system: Brain; assay: Drug uptake albino mouse brain at 10 mg equivalent of oxazepam/kg, iv after 240 mins measured per gm of tissue by thin-layer chromatography; assay type: ADME, organism-based; details: in vivo, 4 h
[26] = Retardation factor, Rm of the compound by thin-layer chromatography; assay type: physicochemical
[27] = system: Brain; assay: Drug uptake albino mouse brain at 10 mg equivalent of oxazepam/kg, iv after 2 mins measured per gm of tissue by thin-layer chromatography; assay type: ADME, organism-based; details: in vivo
[28] = system: Brain; assay: Drug uptake albino mouse brain at 10 mg equivalent of oxazepam/kg, iv after 40 mins measured per gm of tissue by thin-layer chromatography; assay type: ADME, organism-based; details: in vivo
[29] = system: Brain; assay: Drug uptake albino mouse brain at 10 mg equivalent of oxazepam/kg, iv after 90 mins measured per gm of tissue by thin-layer chromatography; assay type: ADME, organism-based; details: in vivo, 1.5 h
[30] = Mus musculus, iv, read-out: ED50

CC(C)C(=O)OC1N=C(c2ccccc2)c2cc(Cl)ccc2NC1=O (stereo unspecified)
ED50 [1, 30]: 0.51 mg/kg | ED50 [2, 30]: 0.33 mg/kg | ED50 [3]: 2.45 mg/kg | ED50 [4]: 2.67 mg/kg | Ratio ED50 [5]: 4.8 | Vmax [6]: 131 nmol/min | Ratio ED50 [7]: 8.1

CC(Cc1ccccc1)C(=O)OC1N=C(c2ccccc2)c2cc(Cl)ccc2N[14C]1=O (single isomer, unassigned; (-))
Drug uptake [8]: 0.8 nmol | Drug uptake [9]: 1.6 nmol | Drug uptake [10]: 4.6 nmol | Drug uptake [11]: 6.7 nmol | Drug uptake [12]: 11.8 nmol | Drug uptake [13]: 14.8 nmol | Drug uptake [14]: 13.7 nmol | Drug uptake [15]: 12.2 nmol

CC(Cc1ccccc1)C(=O)OC1N=C(c2ccccc2)c2cc(Cl)ccc2NC1=O (racemic)
Km [16]: 8.3 µM | ED50 [1]: 0.51 mg/kg | ED50 [2, 30]: 0.66 mg/kg | ED50 [3]: 3.75 mg/kg | ED50 [4]: 4.01 mg/kg | Ratio ED50 [5]: 7.4 | Vmax [6]: 2.4 nmol/min | Ratio ED50 [7]: 6.1

CC(=O)OC1N=C(c2ccccc2)c2cc(Cl)ccc2N[14C]1=O (stereo unspecified)
Drug uptake [17]: 29.9 nmol | Drug uptake [18]: 39.4 nmol | Drug uptake [19]: 47.5 nmol | Drug uptake [20]: 59.5 nmol | Drug uptake [21]: 49.2 nmol | Drug uptake [22]: 40.3 nmol | Drug uptake [23]: 46.6 nmol | Drug uptake [24]: 33 nmol | Drug uptake [25]: 11 nmol | Rm [26]: -0.15

CC(Cc1ccccc1)C(=O)OC1N=C(c2ccccc2)c2cc(Cl)ccc2N[14C]1=O (stereo in doubt; [14C]-11)
Drug uptake [8]: 2.1 nmol | Drug uptake [9]: 2.6 nmol | Drug uptake [10]: 5.6 nmol | Drug uptake [11]: 7.7 nmol | Drug uptake [12]: 10.8 nmol | Drug uptake [13]: 12.8 nmol | Drug uptake [14]: 11.7 nmol | Drug uptake [15]: 7.2 nmol

CCCC(=O)OC1N=C(c2ccccc2)c2cc(Cl)ccc2NC1=O (stereo unspecified)
ED50 [1, 30]: 0.29 mg/kg | ED50 [2, 30]: 0.32 mg/kg | ED50 [3]: 2.64 mg/kg | ED50 [4]: 3.28 mg/kg | Ratio ED50 [5]: 9.1 | Vmax [6]: 88 nmol/min | Ratio ED50 [7]: 10.3

CC(Cc1ccccc1)C(=O)OC1N=C(c2ccccc2)c2cc(Cl)ccc2NC1=O (single isomer, unassigned; (-))
Km [16]: 8.7 µM | ED50 [1]: 0.81 mg/kg | ED50 [2]: 0.92 mg/kg | ED50 [3]: 2.86 mg/kg | ED50 [4]: 2.2 mg/kg | Ratio ED50 [5]: 3.5 | Vmax [6]: 2.6 nmol/min | Ratio ED50 [7]: 2.4

CCC(CC)C(=O)OC1N=C(c2ccccc2)c2cc(Cl)ccc2N[14C]1=O (stereo unspecified)
Drug uptake [27]: 0.8 nmol | Drug uptake [19]: 2 nmol | Drug uptake [20]: 4.8 nmol | Drug uptake [21]: 7.8 nmol | Drug uptake [22]: 12.1 nmol | Drug uptake [28]: 18 nmol | Drug uptake [23]: 23.1 nmol | Drug uptake [29]: 20.9 nmol | Drug uptake [24]: 20 nmol | Drug uptake [25]: 13.5 nmol | Rm [26]: 0.46

O=C1Nc2ccc(Cl)cc2C(c2ccccc2)=NC1O (stereo unspecified) [OXAZEPAM]
ED50 [1, 30]: 0.18 mg/kg | ED50 [2, 30]: 0.39 mg/kg

CC(=O)OC1N=C(c2ccccc2)c2cc(Cl)ccc2NC1=O (stereo unspecified)
ED50 [1, 30]: 0.38 mg/kg | ED50 [2, 30]: 0.33 mg/kg | ED50 [3]: 0.97 mg/kg | ED50 [4]: 1.2 mg/kg | Ratio ED50 [5]: 2.6 | Vmax [6]: 323 nmol/min | Ratio ED50 [7]: 3.6
